Here are results for 1 compound from ChEMBL document CHEMBL1127592, “Synthesis and SAR studies of novel triazolopyrimidine derivatives as potent, orally active angiotensin II receptor antagonists” (J Med Chem, 1994).

What is called pKi is −log10 of the Ki, conventionally taken in molar units. Higher therefore signals a small Ki.

Experiment [1] has as its system Rattus norvegicus. As to the kind of experiment: Compound at a dose of 1 mg/kg was administered orally and evaluated for change in mean arterial blood pressure in renal artery ligated hypertensive rats. To be noted: route oral. The experiment is classed as functional. The essentials: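 Male CD Sprague-Dawley rats (250-270 g), left renal artery ligated under ketamine (100 mg/kg ip); catheterized for direct recording 2-3 days before test. Single oral gavage, 3-7 rats/group. MAP recorded before and for 16 h after dosing; value is maximal MAP decrease, mean ± SEM; decrease under 15 mmHg counted as no effect.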

Experiment [2] deals with T1, Type-2 angiotensin II receptor (Rattus norvegicus, UniProt P35351).
T1 sequence (P35351 whole entry): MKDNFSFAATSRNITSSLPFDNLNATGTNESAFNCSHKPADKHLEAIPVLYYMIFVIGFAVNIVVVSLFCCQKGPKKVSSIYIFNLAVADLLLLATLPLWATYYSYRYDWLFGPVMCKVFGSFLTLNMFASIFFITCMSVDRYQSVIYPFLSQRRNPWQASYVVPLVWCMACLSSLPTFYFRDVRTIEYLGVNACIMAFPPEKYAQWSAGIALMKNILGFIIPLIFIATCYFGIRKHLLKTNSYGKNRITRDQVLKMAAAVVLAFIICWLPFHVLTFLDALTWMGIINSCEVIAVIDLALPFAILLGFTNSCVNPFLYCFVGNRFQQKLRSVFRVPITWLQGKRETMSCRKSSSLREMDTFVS
As to the kind of experiment: In vitro binding affinity against angiotensin-2 (AT-2) receptor in rat adrenal. The essentials:
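Rat adrenal membranes (25-40 μg protein) in Tris-HCl 50 mM, MgCl2 5 mM, 0.25% BSA, pH 7.2, with 0.2 nM [125I]Sar1-Ile8-AII and drug at 10^-9 to 10^-4 M, 60 min, 25 °C. 20 mM DTT included or omitted to separate AT1 and AT2 binding. Nonspecific binding with 1 μM AII; filtration. IC50 by log-logit, Ki by LIGAND; one experiment in triplicate.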

Experiment [3] has as its system Rattus norvegicus. As to the kind of experiment: Compound at a dose of 10 mg/kg was administered orally and evaluated for change in systolic arterial blood pressure in renal artery ligated hypertensive rats. It is filed as functional. To be noted: route oral. The essentials: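 Conscious male CD Sprague-Dawley rats (250-270 g) with left renal artery ligated several days earlier under ketamine. Single oral gavage, 3-8 rats/group. Systolic pressure by indirect tail-cuff sphygmomanometry before and 3 h post-dose; change reported as SAP decrease at 3 h, mean ± SEM.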

Experiment [4] addresses T2, Type-1 angiotensin II receptor B (Rattus norvegicus, UniProt P29089).
T2 sequence (P29089 whole entry): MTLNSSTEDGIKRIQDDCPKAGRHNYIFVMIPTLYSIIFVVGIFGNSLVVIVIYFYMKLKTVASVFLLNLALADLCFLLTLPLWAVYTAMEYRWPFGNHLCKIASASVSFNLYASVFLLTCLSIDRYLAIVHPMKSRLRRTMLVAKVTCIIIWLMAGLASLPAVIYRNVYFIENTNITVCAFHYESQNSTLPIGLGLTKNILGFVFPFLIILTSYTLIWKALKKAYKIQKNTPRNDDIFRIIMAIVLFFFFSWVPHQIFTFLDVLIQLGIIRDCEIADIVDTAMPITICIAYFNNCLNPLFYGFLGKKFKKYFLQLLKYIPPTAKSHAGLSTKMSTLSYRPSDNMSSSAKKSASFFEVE
Put plainly: Displacement of [125I]-Sar1-Ile8-A II from rat adrenal Angiotensin-1 (AT-1) receptor. In general terms: Displacement assays read how much labelled ligand stays bound in the presence of the test substance.

Each structure is given as a SMILES string. pKi: −log10 of the molar value.

Turning to `CCCc1nc(C)n2[nH]c(=O)nc2c1Cc1ccc(-c2ccccc2-c2nnn[nH]2)cc1`, the “Change in blood pressure” value in experiment [1] was -39.6 mmHg; in experiment [3], -92.2 mmHg. Further, the negative-log Ki (pKi) was 4.10 in experiment [2] and 7.62 in experiment [4].
